According to ChEMBL document CHEMBL1126707, “Tetrapeptide tachykinin antagonists: synthesis and modulation of the physicochemical and pharmacological properties of a new series of partially cyclic analogs” (J Med Chem, 1993):
Peptide text beside a SMILES is read from it.

Columns and labels:
[1] = biological target: Substance-P receptor (Oryctolagus cuniculus); assay: Tested for antagonist activity against NK1 receptor in rabbit vena cava by using substance P (SP) as agonist; details: read-out: pA2 (converted)
[2] = biological target: T1, Substance-K receptor (Oryctolagus cuniculus, UniProt P79218); assay: Tested for antagonist activity against NK-2 receptor in rabbit pulmonary artery by using Neurokinin A as agonist; type: functional; details: read-out: pA2 (converted)
T1 sequence (P79218 whole entry): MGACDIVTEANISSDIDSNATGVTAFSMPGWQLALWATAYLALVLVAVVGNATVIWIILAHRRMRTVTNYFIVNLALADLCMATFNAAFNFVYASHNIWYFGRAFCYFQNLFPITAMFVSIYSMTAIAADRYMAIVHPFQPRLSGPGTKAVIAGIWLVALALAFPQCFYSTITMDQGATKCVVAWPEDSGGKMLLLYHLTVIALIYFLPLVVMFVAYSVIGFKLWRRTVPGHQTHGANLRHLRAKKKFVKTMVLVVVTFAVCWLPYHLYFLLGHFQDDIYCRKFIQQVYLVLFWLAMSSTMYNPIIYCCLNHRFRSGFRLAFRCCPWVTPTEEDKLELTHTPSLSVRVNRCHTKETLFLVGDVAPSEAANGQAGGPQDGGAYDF
Summary of the method: (§1)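 Isolated-organ contractile bioassays: SP on rabbit vena cava (NK-1), neurokinin A on rabbit pulmonary artery (NK-2), neurokinin B on rat portal vein (NK-3); antagonist apparent affinity expressed as pA2 by Schild plot.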

[3] = Solubility was evaluated; type: physicochemical
[4] = biological target: T2, Neuromedin-K receptor (Rattus norvegicus, UniProt P16177); assay: Tested for antagonist activity against NK-3 receptor in rat portal vein by using Neurokinin B as agonist; type: functional; details: read-out: pA2 (converted)
T2 sequence (P16177 whole entry): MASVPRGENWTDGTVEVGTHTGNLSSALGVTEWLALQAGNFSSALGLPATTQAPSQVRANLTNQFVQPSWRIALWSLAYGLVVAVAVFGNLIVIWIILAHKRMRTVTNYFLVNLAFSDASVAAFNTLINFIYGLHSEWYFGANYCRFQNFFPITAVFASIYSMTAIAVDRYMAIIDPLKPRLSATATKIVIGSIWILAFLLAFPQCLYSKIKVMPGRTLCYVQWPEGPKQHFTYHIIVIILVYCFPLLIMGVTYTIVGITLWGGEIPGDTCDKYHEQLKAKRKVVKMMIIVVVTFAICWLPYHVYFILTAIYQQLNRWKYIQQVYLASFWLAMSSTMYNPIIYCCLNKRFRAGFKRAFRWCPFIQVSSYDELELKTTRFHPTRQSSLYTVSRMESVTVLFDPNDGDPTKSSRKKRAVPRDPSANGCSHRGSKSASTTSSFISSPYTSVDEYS
Summary of the method: as §1

[5] = tested on: Mus musculus; assay: Tested for antinociceptive activity against mouse hotplate test for 10 min after intravenous injection at 0.5 mg/kg
[6] = biological target: T3, Substance-K receptor (Rattus norvegicus, UniProt P16610); assay: Tested for binding affinity against rat NK-2 receptor transfected on CHO cells using [125I]-His] NKA as radioligand; type: cell-based
T3 sequence (P16610 whole entry): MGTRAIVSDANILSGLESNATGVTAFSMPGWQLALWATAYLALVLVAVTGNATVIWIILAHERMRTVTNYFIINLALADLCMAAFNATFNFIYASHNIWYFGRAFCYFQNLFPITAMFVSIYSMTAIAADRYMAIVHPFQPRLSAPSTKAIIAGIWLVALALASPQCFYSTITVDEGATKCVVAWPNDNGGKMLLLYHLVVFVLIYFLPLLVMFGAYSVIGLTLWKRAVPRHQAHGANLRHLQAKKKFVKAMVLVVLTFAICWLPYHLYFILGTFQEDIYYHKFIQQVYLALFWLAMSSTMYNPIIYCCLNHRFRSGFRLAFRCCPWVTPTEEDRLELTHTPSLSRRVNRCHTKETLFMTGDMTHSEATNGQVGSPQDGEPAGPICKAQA

[7] = biological target: T4, Substance-K receptor (Homo sapiens, UniProt P21452); assay: Tested for binding affinity against human NK-2 receptor transfected on CHO cells using [125I]-His] NKA as radioligand; type: cell-based
T4 sequence (P21452 whole entry): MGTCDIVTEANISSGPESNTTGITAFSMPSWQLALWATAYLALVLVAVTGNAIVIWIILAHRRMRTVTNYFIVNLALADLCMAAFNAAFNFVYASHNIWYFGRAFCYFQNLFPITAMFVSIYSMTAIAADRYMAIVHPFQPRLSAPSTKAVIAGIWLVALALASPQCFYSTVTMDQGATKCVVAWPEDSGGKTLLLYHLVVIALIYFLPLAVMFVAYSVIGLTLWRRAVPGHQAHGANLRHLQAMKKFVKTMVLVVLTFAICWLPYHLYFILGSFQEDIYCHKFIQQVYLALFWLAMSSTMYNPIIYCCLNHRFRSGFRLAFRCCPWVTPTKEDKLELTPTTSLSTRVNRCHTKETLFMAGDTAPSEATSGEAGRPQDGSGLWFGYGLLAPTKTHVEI

[8] = tested on: Mus musculus; assay: Tested for antinociceptive activity against mouse hotplate test for 60 min after oral administration of 40 mg/kg; type: functional
Summary of the method: (§2)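 Male CD1 mice (25-30 g) on a 55 ± 0.2 °C plate; forepaw-licking latency measured 60 min after oral 40 mg/kg given in water (soluble) or 0.2% hydroxypropylcellulose (insoluble); % increase of reaction time versus vehicle controls; groups of 12 animals; Dunnett t-test.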

[9] = species on record: Rattus norvegicus; assay: (§3) Binding affinity by displacement of tritiated substance P from its binding sites on membrane preparations from rat brain
[10] = species on record: Mus musculus; assay: (§4) Binding affinity by displacement of tritiated substance P from its binding sites on membrane preparations from mouse brain
[11] = tested on: Mus musculus; assay: Tested for antinociceptive activity against mouse hotplate test for 10 min after intravenous injection at 0.5 […] (P*<0.01); type: functional
[12] = species on record: Rattus norvegicus; assay: Tested for its ability to promote degranulation of rat peritoneal mast cells at 0.1 mM or lower; No degranulation; type: functional, cell-based
Summary of the method: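 Peritoneal mast cells lavaged from male Sprague-Dawley rats (350-400 g), buffer pH 6.8, 2 × 10^4 cells/mL, preincubated 10 min at 37 °C, then exposed to compound (10^-7 to 10^-4 M, in water or DMSO) 10 min at 37 °C; iced, centrifuged; histamine in supernatant and pellet measured fluorimetrically with o-phthalaldehyde, as % of total.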

[13] = tested on: Mus musculus; assay: Tested for antinociceptive activity against mouse hotplate test for 60 min after oral administration of 40 mg/kg (P*<0.05); type: functional
Summary of the method: as §2

[14] = as §3; type: tissue-based
[15] = as §4; type: tissue-based
[16] = biological target: Substance-P receptor (Rattus norvegicus, UniProt P14600); assay: Tested for the binding affinity against rat neurokinin-1 (NK-1) receptor transfected on CHO cells using [125I]-Tyr] SP as radioligand; type: cell-based
Sequence of Substance-P receptor (Rattus norvegicus, UniProt P14600) (P14600 whole entry): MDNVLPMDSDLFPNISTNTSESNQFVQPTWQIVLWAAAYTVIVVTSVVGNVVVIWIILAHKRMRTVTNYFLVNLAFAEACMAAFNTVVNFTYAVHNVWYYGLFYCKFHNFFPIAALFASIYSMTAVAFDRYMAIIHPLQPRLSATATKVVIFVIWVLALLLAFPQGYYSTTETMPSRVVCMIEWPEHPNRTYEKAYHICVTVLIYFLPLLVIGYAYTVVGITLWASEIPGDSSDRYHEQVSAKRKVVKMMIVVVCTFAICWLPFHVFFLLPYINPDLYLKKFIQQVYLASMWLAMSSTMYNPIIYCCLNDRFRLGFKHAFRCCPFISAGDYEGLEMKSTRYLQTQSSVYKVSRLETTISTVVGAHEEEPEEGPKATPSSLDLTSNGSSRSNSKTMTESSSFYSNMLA

[17] = biological target: T3, Substance-K receptor; assay: Tested for the binding affinity against rat neurokinin-2 (NK-2) receptor transfected on CHO cells using [125I]-His] NKA as radioligand; type: cell-based
[18] = tested on: Mus musculus; assay: Tested for antinociceptive activity in hot plate test at 60 min after 40 mg/kg oral administration in mouse; insoluble; type: functional, organism-based; set-up: dose 40 mg/kg; details: at 40 mg/kg
Summary of the method: as §2

[19] = biological target: Substance-P receptor (Homo sapiens, UniProt P25103); assay: Tested for binding affinity against human NK-1 receptor transfected on CHO cells using [125I]-Tyr] SP as radioligand; type: cell-based
Sequence of Substance-P receptor (Homo sapiens, UniProt P25103) (P25103 whole entry): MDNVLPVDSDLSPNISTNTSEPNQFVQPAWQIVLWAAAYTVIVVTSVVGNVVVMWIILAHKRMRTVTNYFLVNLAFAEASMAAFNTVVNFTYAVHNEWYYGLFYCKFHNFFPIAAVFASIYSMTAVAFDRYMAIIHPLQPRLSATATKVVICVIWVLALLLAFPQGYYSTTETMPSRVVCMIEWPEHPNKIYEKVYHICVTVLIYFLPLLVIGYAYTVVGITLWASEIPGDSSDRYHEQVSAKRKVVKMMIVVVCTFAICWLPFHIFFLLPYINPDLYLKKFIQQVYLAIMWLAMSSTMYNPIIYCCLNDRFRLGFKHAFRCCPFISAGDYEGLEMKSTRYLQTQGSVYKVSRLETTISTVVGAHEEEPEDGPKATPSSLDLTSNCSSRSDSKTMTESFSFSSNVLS

[20] = tested on: Mus musculus; assay: Tested for antinociceptive activity in hot plate test at 10 min after 0.5 mg/kg intravenous administration in mouse; insoluble; type: functional, organism-based; set-up: dose 0.5 mg/kg; details: at 0.5 mg/kg
[21] = biological target: Substance-P receptor (Oryctolagus cuniculus); assay: Tested for antagonist activity against NK1 receptor in rabbit vena cava by using substance P (SP) as agonist; details: read-out: pA2 (converted); remark: listed apart in the source

CN(Cc1ccccc1)C(=O)[C@H](Cc1ccccc1)NC(=O)[C@@H](Cc1cn(C(=O)OC(C)(C)C)c2ccccc12)NC(=O)C[C@@H]1NC(=O)[C@@H]2C3CCC(CC3)N2C1=O gave a Kb [1] of 0.126 µM, a Kb [2] of 12.6 µM and a solubility [3] of less than 10 µg/mL. The Kb [4] was 1.26 µM.

In the case of CN(Cc1ccccc1)C(=O)[C@H](Cc1ccccc1)NC(=O)[C@@H](Cc1cn(C)c2ccccc12)NC(=O)C[C@@H]1NC(=O)[C@@H]2C3CCC(CC3)N2C1=O, the Kb [2] is reported as 10 µM, the Increase [5] is reported as 17% and the solubility [3] is reported as less than 10 µg/mL. It also gave a Kb [4] of 7.94 µM, an IC50 [6] of 0.489 µM and an IC50 [7] of 0.079 µM. It also gave an Increase [8] of 10%.

CC(C)C[C@H](NC(=O)[C@H](CC(C)C)NC(=O)[C@@H](Cc1c[nH]c2ccccc12)NC(=O)[C@H](Cc1ccccc1)NC(=O)[C@@H](Cc1c[nH]c2ccccc12)NC(=O)[C@H](CCC(N)=O)NC(=O)[C@H](CCC(N)=O)NC(=O)[C@@H]1CCCN1C(=O)[C@H](CCCCN)NC(=O)[C@@H]1CCCN1C(=O)[C@H](N)CCCN=C(N)N)C(N)=O (HELM PEPTIDE1{[dR].P.K.P.Q.Q.[dW].F.[dW].L.L.[am]}$$$$V2.0) gave a Ki [9] of 2.6 µM, a Kb [4] of 0.631 µM and a Ki [10] of 2.6 µM.

With CCCCCCCC(=O)n1cc(C[C@@H](NC(=O)C[C@@H]2NC(=O)[C@@H]3C4CCC(CC4)N3C2=O)C(=O)N[C@@H](Cc2ccccc2)C(=O)N(C)Cc2ccccc2)c2ccccc21 the Kb [1] was 12.6 µM, the Kb [2] was 15.8 µM and the solubility [3] was less than 10 µg/mL. It also gave a Kb [4] of 12.6 µM.

In the case of CN(Cc1ccccc1)C(=O)[C@H](Cc1ccccc1)NC(=O)[C@@H](Cc1c[nH]c2ccccc12)NC(=O)C[C@@H]1NC(=O)[C@@H]2C3CCC(CC3)N2C1=O, the Kb [2] is reported as 2 µM, the solubility [3] is reported as less than 10 µg/mL and the Increase [11] is reported as 66%. For the same molecule, the Kb [4] was 1.58 µM, the IC50 [12] was “Not Active” and the IC50 [6] was 0.065 µM. It also gave an Increase [13] of 74% and an IC50 [7] of 0.065 µM.

In the case of CSCC[C@@H](NC(=O)[C@H](CC(C)C)NC(=O)CNC(=O)[C@H](Cc1ccccc1)NC(=O)[C@H](Cc1ccccc1)NC(=O)[C@H](CCC(N)=O)NC(=O)[C@H](CCC(N)=O)NC(=O)[C@@H]1CCCN1)C(N)=O, the Ki [14] is reported as 0.75 µM and the Ki [15] is reported as 0.75 µM.

In the case of CC(=O)N[C@H](C(=O)N[C@H](Cc1cn(C=O)c2ccccc12)C(=O)N[C@@H](Cc1ccccc1)C(=O)N(C)Cc1ccccc1)C(C)O (some centres undefined), the Kb [2] is reported as 3.98 µM, the IC50 [16] is reported as 3.4 µM and the IC50 [17] is reported as 0.824 µM. For the same molecule, the Ki [9] was 0.32 µM, the Kb [4] was 1.58 µM and the Increase [18] was “Insoluble”. For the same molecule, the IC50 [19] was 0.006 µM, the IC50 [7] was 0.099 µM and the Increase [20] was “Insoluble”. It also gave a Kb [21] of 0.0794 µM and a Ki [10] of 0.32 µM.
